# Reference: ChEMBL document CHEMBL3232832, “Derivatives of dibenzothiophene for positron emission tomography imaging of α7-nicotinic acetylcholine receptors” (J Med Chem, 2013)
# Experiments:
# [1] = Ratio of drug uptake in cortex to cerebellum in mouse; type: ADME, organism-based; conditions: in vivo
# [2] = biological target: T1, Neuronal acetylcholine receptor subunit alpha-7 (Rattus norvegicus, UniProt Q05941); experiment: Displacement of [125I]alpha-bungarotoxin from Sprague-Dawley rat brain alpha7-nAChR after 3 hrs
# T1 sequence (Q05941 whole entry): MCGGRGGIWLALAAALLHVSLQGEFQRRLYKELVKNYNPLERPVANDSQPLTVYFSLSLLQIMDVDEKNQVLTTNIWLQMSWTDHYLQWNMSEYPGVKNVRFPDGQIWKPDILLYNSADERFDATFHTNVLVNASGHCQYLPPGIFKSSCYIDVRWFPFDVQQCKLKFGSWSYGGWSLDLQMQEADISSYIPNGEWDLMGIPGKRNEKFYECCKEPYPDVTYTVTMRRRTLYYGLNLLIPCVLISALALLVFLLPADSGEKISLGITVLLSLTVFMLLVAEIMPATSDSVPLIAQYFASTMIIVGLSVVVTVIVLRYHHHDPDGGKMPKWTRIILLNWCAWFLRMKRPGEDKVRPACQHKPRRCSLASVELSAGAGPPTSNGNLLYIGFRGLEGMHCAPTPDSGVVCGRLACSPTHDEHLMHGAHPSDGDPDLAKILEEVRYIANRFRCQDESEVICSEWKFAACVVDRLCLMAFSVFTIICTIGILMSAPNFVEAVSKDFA
# [3] = biological target: T1, Neuronal acetylcholine receptor subunit alpha-7; experiment: Displacement of [125I]alpha-bungarotoxin from rat cortical membrane alpha7-nAChR after 150 mins by gamma-counting analysis
# [4] = biological target: T1, Neuronal acetylcholine receptor subunit alpha-7; experiment: Displacement of [125I]-alpha-BTX from rat alpha7-nAChR after 2 hrs by scintillation counting analysis
# [5] = test system: Nucleic Acid; experiment: Ratio of drug uptake in cortex to cerebellum in Danish Landrace pig; type: ADME, tissue-based, Sus scrofa; conditions: in vivo
# [6] = Selectivity ratio of Ki for alpha4beta2 nAChR (unknown origin) to Ki for rat cortical membrane alpha7 nAChR
# [7] = biological target: T1, Neuronal acetylcholine receptor subunit alpha-7; experiment: Displacement of [3H]MLA from rat alpha7 nAChR
# [8] = biological target: T1, Neuronal acetylcholine receptor subunit alpha-7; experiment: Binding affinity to rat brain alpha7 nAChR
# [9] = biological target: Neuronal acetylcholine receptor subunit alpha-7 (Homo sapiens, UniProt P36544); experiment: Binding affinity to alpha7 nAChR (unknown origin)
# Sequence of Neuronal acetylcholine receptor subunit alpha-7 (Homo sapiens, UniProt P36544) (P36544 whole entry): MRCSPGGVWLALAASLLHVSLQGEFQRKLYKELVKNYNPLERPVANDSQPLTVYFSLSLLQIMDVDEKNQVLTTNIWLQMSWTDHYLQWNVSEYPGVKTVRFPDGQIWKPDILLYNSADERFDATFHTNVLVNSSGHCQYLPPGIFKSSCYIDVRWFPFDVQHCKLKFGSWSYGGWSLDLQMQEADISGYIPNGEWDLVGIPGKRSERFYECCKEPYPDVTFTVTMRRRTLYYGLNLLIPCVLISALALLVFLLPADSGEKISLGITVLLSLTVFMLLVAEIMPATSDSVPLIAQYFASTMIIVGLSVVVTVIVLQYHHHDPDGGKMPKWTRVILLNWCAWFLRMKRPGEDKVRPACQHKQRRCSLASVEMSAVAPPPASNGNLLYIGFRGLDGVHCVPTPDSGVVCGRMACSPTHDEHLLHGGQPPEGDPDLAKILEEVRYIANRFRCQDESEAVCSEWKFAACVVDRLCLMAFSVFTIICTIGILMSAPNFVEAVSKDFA
# [10] = test system: Nucleic Acid; experiment: Ratio of drug uptake in cortex to cerebellum in CD-1 mouse by gamma-counting analysis; type: ADME, tissue-based; conditions: in vivo
# [11] = Selectivity ratio of Ki for human 5HT3 receptor to Ki for rat cortical membrane alpha7 nAChR
# [12] = test system: Nucleic Acid; experiment: Ratio of drug uptake in cortex to cerebellum in CD-1 mouse at 0.67 MBq after 5 to 120 mins; type: ADME; conditions: in vivo
# [13] = test system: Nucleic Acid; experiment: Ratio of drug uptake in cortex to cerebellum in pig; type: ADME, tissue-based, Sus scrofa; conditions: in vivo
# [14] = test system: Cerebellum; experiment: Drug uptake in CD-1 mouse cerebellum at 70 uCi, iv followed by compound washout by gamma-counting analysis; type: ADME, organism-based; conditions: in vivo
# How it was run: (§1)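 Male CD-1 mice (25–30 g), three per time point. [18F] radiotracer (70 µCi, SA 8000–12000 mCi/µmol, in 0.2 mL saline) given by tail vein. Killed at several times up to 90 min. Dissected regions weighed and gamma counted against injectate standards, giving %ID/g.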
# [15] = Drug uptake in CD-1 mouse superior and inferior colliculus at 0.07 mCi, iv after 90 mins in presence of 3-(1,4-Diazabicyclo[3.2.2]nonan-4-yl)dibenzo[b,d]-thiophene 5,5-dioxide; type: ADME, organism-based; conditions: in vivo, 1.5 h
# How it was run: (§2)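 Male CD-1 mice. [18F]tracer (0.07 mCi, SA 11000 mCi/µmol, i.v.) co-injected with α7 antagonist blocker at 0.001, 0.0045 or 0.014 mg/kg, handled as in the dose-escalation blockade. Brain regions harvested at 90 min and gamma-counted. %ID/g, mean ± SD, n=3; ANOVA versus controls.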
# [16] = test system: Cerebellum; experiment: Drug uptake in CD-1 mouse colliculus at 0.07 mCi, iv after 90 mins relative to drug uptake in CD-1 mouse cerebellum; type: ADME, organism-based; conditions: in vivo, 1.5 h
# [17] = test system: Striatum; experiment: Drug uptake in CD-1 mouse striatum at 70 uCi, iv followed by compound washout by gamma-counting analysis; type: ADME, organism-based; conditions: in vivo
# How it was run: (§3)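 Male CD-1 mice (25–30 g) given [18F]radioligand i.v. into a lateral tail vein (70 µCi, 8000–12000 mCi/µmol, in 0.2 mL saline). Killed by cervical dislocation at various times, three per time point. Brains dissected on ice; regions weighed and gamma-counted with injectate standards. Result as %ID/g.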
# [18] = test system: Hippocampus; experiment: Drug uptake in CD-1 mouse hippocampus at 0.07 mCi, iv after 90 mins in presence of 3-(1,4-Diazabicyclo[3.2.2]nonan-4-yl)dibenzo[b,d]-thiophene 5,5-dioxide; type: ADME, organism-based; conditions: in vivo, 1.5 h
# [19] = Drug uptake in CD-1 mouse superior and inferior colliculus at 70 uCi, iv followed by compound washout by gamma-counting analysis; type: ADME, organism-based; conditions: in vivo; how it was run: as §3
# [20] = test system: Nucleic Acid; experiment: Ratio of drug uptake from hippocampus to cerebellum in CD-1 mouse after 90 mins; type: ADME, nucleic-acid assay; conditions: 1.5 h
# [21] = test system: Hippocampus; experiment: Drug uptake in CD-1 mouse hippocampus at 70 uCi, iv followed by compound washout by gamma-counting analysis; type: ADME, organism-based; conditions: in vivo; how it was run: as §1
# [22] = test system: Cerebellum; experiment: Drug uptake in CD-1 mouse cerebellum at 0.07 mCi, iv after 90 mins in presence of 3-(1,4-Diazabicyclo[3.2.2]nonan-4-yl)-6-fluorodibenzo[b,d]thiophene 5,5-Dioxide; type: ADME, organism-based; conditions: in vivo, 1.5 h
# How it was run: (§4)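 Male CD-1 mice, n=3. [18F] radiotracer (70 µCi, 0.2 mL) given i.v. together with unlabeled blocker in saline pH 5.5. Brain regions dissected at 90 min, gamma counted, expressed as %ID/g.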
# [23] = test system: Thalamus; experiment: Drug uptake in CD-1 mouse thalamus at 70 uCi, iv followed by compound washout by gamma-counting analysis; type: ADME, organism-based; conditions: in vivo; how it was run: as §3
# [24] = test system: Cerebellum; experiment: Ratio of clearance in CD-1 mouse cerebellum to clearance in CD-1 mouse other brain tissues at 70 uCi, iv followed by compound washout after 90 mins by gamma-counting analysis; type: ADME, organism-based; conditions: in vivo, 1.5 h
# How it was run: (§5)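 CD-1 mouse baseline biodistribution after i.v. [18F]radioligand (70 µCi, 8000–12000 mCi/µmol, in 0.2 mL saline), three mice per time point to 90 min. Regional gamma-counting gave %ID/g, and each region was expressed as a ratio to cerebellum.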
# [25] = test system: Mus musculus; experiment: Toxicity in CD-1 mouse assessed as change in locomotor activity at 0.07 mCi, iv after 90 mins in presence of 7-(1,4-Diazabicyclo[3.2.2]nonan-4-yl)-2-fluorodibenzo[b,d]-thiophene 5,5-Dioxide; type: organism-based; conditions: in vivo, 1.5 h
# How it was run: (§6)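 CD-1 mice observed for behavioral and locomotor changes during self-blockade studies. [18F]tracer (0.07 mCi, i.v.) was co-injected with the non-radioactive ligand at 0.3 or 0.2 mg/kg i.v., dissolved in saline at pH 5.5. Brains were harvested at 90 min.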
# [26] = test system: Nucleic Acid; experiment: Ratio of drug uptake from cortex to cerebellum in CD-1 mouse after 90 mins; type: ADME, tissue-based; conditions: 1.5 h
# [27] = test system: Cerebellum; experiment: Drug uptake in CD-1 mouse cerebellum at 0.07 mCi, iv after 90 mins in presence of 7-(1,4-Diazabicyclo[3.2.2]nonan-4-yl)-2-fluorodibenzo[b,d]-thiophene 5,5-Dioxide; type: ADME, organism-based; conditions: in vivo, 1.5 h; how it was run: as §4
# [28] = test system: Cerebellum; experiment: Drug uptake in CD-1 mouse cerebellum at 0.07 mCi, iv after 90 mins in presence of 3-(1,4-Diazabicyclo[3.2.2]nonan-4-yl)dibenzo[b,d]-thiophene 5,5-dioxide; type: ADME, organism-based; conditions: in vivo, 1.5 h
# [29] = test system: Brain; experiment: Drug uptake in CD-1 mouse other brain regions at 0.07 mCi, iv after 90 mins in presence of 3-(1,4-Diazabicyclo[3.2.2]nonan-4-yl)dibenzo[b,d]-thiophene 5,5-dioxide; type: ADME, organism-based; conditions: in vivo, 1.5 h; how it was run: as §2
# [30] = test system: Nucleic Acid; experiment: Ratio of drug uptake from superior and inferior colliculus to cerebellum in CD-1 mouse after 90 mins; type: ADME, nucleic-acid assay; conditions: 1.5 h; how it was run: as §5
# [31] = Drug uptake in CD-1 mouse frontal cortex at 70 uCi, iv followed by compound washout by gamma-counting analysis; type: ADME, organism-based; conditions: in vivo; how it was run: as §1
# [32] = test system: Mus musculus; experiment: Toxicity in CD-1 mouse assessed as change in behavioral activity at 0.07 mCi, iv after 90 mins in presence of 7-(1,4-Diazabicyclo[3.2.2]nonan-4-yl)-2-fluorodibenzo[b,d]-thiophene 5,5-Dioxide; type: organism-based; conditions: in vivo, 1.5 h; how it was run: as §6
smiles,measurement,setting,value
[11CH3]c1ccc(OC(=O)N2CCN3CCC2CC3)cc1,Ratio,[1],0.6
same,Ki,[2],46 nM
[11CH3]n1cccc1-c1nnc(N2CCN3CCC2CC3)o1,Ki,[3],20.4 nM
same,Ki,[4],2.2 nM
same,Ratio,[5],1
O=S1(=O)c2ccc(I)cc2-c2ccc(N3CCN4CCC3CC4)cc21,Ratio Ki,[6],63
[18F]c1ccccc1-c1cnc2c(c1)CC1(CN3CCC1CC3)O2 (stereo unspecified),Ki,[3],3.3 nM
same,Ratio,[1],0.8
same,Ki,[7],0.2 nM
[11CH3]N1CC2CN(c3ccc(-c4ccccc4)nn3)CC2C1 (stereo unspecified),Ratio,[1],0.2
same,Ki,[8],10.8 nM
O=S1(=O)c2ccccc2-c2ccc(N3CCN4CCC3CC4)c(F)c21,Ratio Ki,[6],66
CN1C[C@H]2CN(c3ccc4c(c3)C(=O)c3cc(N5C[C@@H]6CN([11CH3])[C@@H]6C5)ccc3-4)C[C@H]21,Ki,[9],0.092 nM
O=S1(=O)c2ccccc2-c2c(N3CCN4CCC3CC4)ccc(F)c21,Ratio Ki,[6],210
[11CH3]N1CC2CN(c3ccc(-c4ccc5[nH]ccc5c4)nn3)CC2C1 (stereo unspecified),Ratio,[10],0.5
same,Ki,[9],0.24 nM
O=S1(=O)c2cc(N3CCN4CCC3CC4)ccc2-c2cccc(F)c21,Ratio Ki,[6],1370
same,Ratio Ki,[11],561
[125I]c1occc1-c1cnc2c(c1)CC1(CN3CCC1CC3)O2 (stereo unspecified),Ratio,[12],0.6
[18F]c1ccc(-c2nnc(N3CCN4CCC3CC4)o2)cc1,Ki,[3],38 nM
same,Ki,[9],11.6 nM
same,Ratio,[1],0.4
same,Ratio,[13],0.8
O=[11C](Nc1ccc(Br)cc1)OC1CN2CCC1CC2 (stereo unspecified),Ratio,[1],0.3
O=S1(=O)c2ccc(F)cc2-c2ccc(N3CCN4CCC3CC4)cc21,Ratio Ki,[6],663
same,Ratio Ki,[11],378
[11CH3]N1CC2CN(c3ccc4oc5ccccc5c(=O)c4c3)CC2C1 (stereo unspecified),Ki,[7],11 nM
O=S1(=O)c2ccc([18F])cc2-c2ccc(N3CCN4CCC3CC4)cc21,Drug uptake,[14],Active
same,Drug uptake,[15],Not Active
same,Drug uptake,[16],80%
same,Drug uptake,[17],Active
same,Drug uptake,[18],Not Active
same,Drug uptake,[19],Active
same,Ratio,[20],3.1
same,Drug uptake,[21],Active
same,Drug uptake,[22],Active
same,Drug uptake,[23],Active
same,Ratio,[24],4.5
same,Activity,[25],Non-toxic
same,Ratio,[26],2
same,Drug uptake,[27],Active
same,Drug uptake,[28],Not Active
same,Drug uptake,[29],Not Active
same,Ratio,[30],2
same,Drug uptake,[31],Active
same,Activity,[32],Non-toxic
